Measured values gathered from unrelated publications.
Protocols differ between the studies behind these lines.
Target: Carbonic anhydrase 1 (CA1, Homo sapiens, UniProt P00915)
Effect on: enzyme activity
Mode: inhibitor

Compound	assay	endpoint	value
NC(=S)N/N=C1/c2ccccc2[C@@H]2[C@H]1[C@@H](c1cccs1)[C@H](C(=O)c1cccs1)[C@H]2c1cccs1 (racemic)	absorbance	IC50	774 nM
CCOP1(=O)CC=Cc2cc(N)ccc2O1 (stereo not drawn)	stopped-flow	Ki	> 10000 nM
NC(=S)N/N=C1/c2ccccc2[C@@H]2[C@H]1[C@@H](c1ccc(F)cc1)[C@H](C(=O)c1ccc(F)cc1)[C@H]2c1ccc(F)cc1 (racemic)	absorbance	IC50	293 nM
N#C[Se]Cc1cc(=O)oc2cc(O)ccc12	stopped-flow	Ki	> 100000 nM
Cc1ccc([C@H]2[C@H](C(=O)c3cccs3)[C@@H](c3cccs3)[C@@H]3c4ccccc4/C(=N/NC(N)=S)[C@@H]32)cc1 (racemic)	absorbance	IC50	1670 nM
CC(C)c1cc2c(c(O)c1O)[C@@]13CCCC(C)(C)[C@@H]1[C@H](OC3=O)[C@H]2O		IC50	0.21 nM
N#C[Se]CCCCOc1ccc2c(-c3ccccc3)cc(=O)oc2c1	stopped-flow	Ki	> 100000 nM
Cc1ccc([C@@H]2[C@@H](C(=O)c3cccs3)[C@H](c3ccco3)[C@H]3/C(=N\NC(N)=S)c4ccccc4[C@H]32)cc1 (racemic)	absorbance	IC50	413 nM
O=C(Nc1ccc2c(c1)C=CCP(=O)(O)O2)c1ccc([N+](=O)[O-])cc1	stopped-flow	Ki	> 10000 nM
CC(C)c1cc2c(c(O)c1O)[C@@]13CCCC(C)(C)[C@@H]1[C@@H](O)[C@@H]2OC3=O		Ki	1.28 nM
O=C(Nc1cccc(Cl)c1)Nc1ccc2c(c1)C=CCP(=O)(O)O2	stopped-flow	Ki	> 10000 nM
CC(C)c1cc2c(c(O)c1O)[C@@]13CCCC(C)(C)[C@@H]1C[C@@H]2OC3=O		IC50	2.4 nM
NC(=S)N/N=C1/c2ccccc2[C@@H]2[C@H]1[C@@H](c1ccccc1)[C@H](C(=O)c1ccccc1)[C@H]2c1ccccc1 (racemic)	absorbance	IC50	1550 nM
CC(C)c1cc2c(c(O)c1O)[C@@]1(C(=O)O)CCCC(C)(C)[C@@H]1CC2		Ki	5.98 nM
O=C(Nc1ccc2c(c1)C=CCP(=O)(O)O2)c1ccc(F)cc1	stopped-flow	Ki	> 10000 nM
